Compound activity as filed in PubChem BioAssay.
ARNT TACC3 PPI – ARNT/TACC3 interaction disruption. AlphaScreen His-ARNT PAS-B/GST-TACC3 binding, luminescence; TACC3 fragment carries E629A point mutation. inhibition, % at 9.99 µM. 390,000 compounds, 0.66% hits. AID 623870;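 active = mean inhibition of replicates at least 50% and at least half of replicates each reaching 50%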;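 note: 0% = complete ARNT plus TACC3 wells and 100% = ARNT alone without TACC3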
DDE Tn7 FP inh – DD(E)-Tn7 binding inhibition, primary FP screen; inhibition, % at 8.3 µM; FP displacement of FITC-Tn7 peptide from fibrin DD(E); 0% = median of compound wells per plate; P02675; 370,000 compounds, 0.13% hits;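 active = inhibition above the mean of compounds falling within the control limits plus 3 SD of them, cut at about 14% in these data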;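 note: 0% = plate median of compound wells and 100% = 10 µM Aha-Tn7 peptide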
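Assay system: human fibrin DD(E) protein / Input: 2 µM fibrin DD(E) / Benchmarks: high control of 10 µM Aha-Tn7 peptide / Measured by: fluorescence polarization of the labelled Tn7 tracer / Medium: Tris buffer with calcium and detergent, pH 7.8 / Timing: 10 min compound pre-incubation, 3 h probe incubation at room temperature / Repeats: one replicate per compound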
CAL PDZ FP-1 – inhibitors of human CAL PDZ peptide binding. Q9HD26. purified CAL PDZ, TMR-peptide fluorescence polarization, 1 h. inhibition, % at 24.9 µM. 300,000 compounds, 0.92% hits. AID 602252;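 active = mean inhibition of at least 30% with at least half of replicates also reaching 30%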;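 note: 0% = DMSO neutral control and 100% = excess unlabeled competitor peptide PRC23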
Tn6 DDE FP – DD(E)-Tn6 binding inhibition, primary FP screen. Fibrin DD(E) TRITC-Tn6 fluorescence polarization displacement. 370,000 compounds, 0.21% hits. inhibition, % at 8.3 µM. AID 720509;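 active = inhibition above a per-campaign cutoff: mean of compounds within control limits plus 3 SD, cut at about 15% in these data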;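 note: 0% = median of all compound wells on the plate and 100% = blocking peptide control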
CAL PDZ FP-2 – inhibitors of human CAL PDZ peptide binding | purified CAL PDZ, TMR-peptide fluorescence polarization, 1 h | inhibition, % at 20 µM | 330,000 compounds, 0.02% hits | AID 504414;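 active = highest replicate inhibition of at least 40%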;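 note: plate controls were DMSO neutral control wells for no effect and unlabeled competitor peptide control wells for full effect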
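System: tagged CAL PDZ domain. Schedule: 1 h room-temperature incubation prior to read. Signal: fluorescence polarization (mP). Measure: percent inhibition from loss of millipolarization.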
GRK2 inh – inhibitors of human GRK2 displacing RNA aptamer. P25098. bead flow cytometry, FAM-aptamer displacement from GRK2. inhibition of aptamer binding, % at 10 µM. 330,000 compounds, 0.59% hits;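 active = inhibition of aptamer binding above 40%, roughly 3 SD of noise, on plates passing a quality check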;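 note: median bead fluorescence of bound FAM aptamer so fluorescent compounds give negative values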
Target sequence (P25098 whole entry, looked up): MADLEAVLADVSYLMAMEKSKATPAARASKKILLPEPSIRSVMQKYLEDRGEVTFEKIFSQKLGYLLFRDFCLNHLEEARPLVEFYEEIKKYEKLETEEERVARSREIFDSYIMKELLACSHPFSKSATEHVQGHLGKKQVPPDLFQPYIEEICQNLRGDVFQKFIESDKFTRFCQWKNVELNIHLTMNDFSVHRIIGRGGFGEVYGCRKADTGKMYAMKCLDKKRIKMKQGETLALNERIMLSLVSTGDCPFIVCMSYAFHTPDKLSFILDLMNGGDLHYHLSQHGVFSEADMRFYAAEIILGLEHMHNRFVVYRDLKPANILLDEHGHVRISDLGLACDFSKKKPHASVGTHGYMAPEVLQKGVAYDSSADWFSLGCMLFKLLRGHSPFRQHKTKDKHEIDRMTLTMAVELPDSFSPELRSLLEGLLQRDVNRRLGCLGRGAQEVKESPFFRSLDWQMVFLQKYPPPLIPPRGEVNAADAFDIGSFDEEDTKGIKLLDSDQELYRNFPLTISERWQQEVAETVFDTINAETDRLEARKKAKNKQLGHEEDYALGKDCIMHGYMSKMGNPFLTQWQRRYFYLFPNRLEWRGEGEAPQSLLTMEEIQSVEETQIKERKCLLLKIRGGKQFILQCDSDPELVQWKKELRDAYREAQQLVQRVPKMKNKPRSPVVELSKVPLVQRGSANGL
GRK2 CP1 – human GRK2 inhibition confirmation, cherry pick 1. shares compounds with GRK2 inh. bead-bound GRK2, FAM-aptamer displacement, flow cytometry. aptamer displacement, % at 10 µM. 2,000 compounds, 4% hits. AID 504451;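 active = aptamer displacement above 40%, near three times the noise of non-fluorescent compounds, on plates passing quality checks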;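 note: negative values mostly reflect intrinsic compound fluorescence rather than true enhancement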
Aptamer quench 1 – fluorescent aptamer quenching in GRK2 counter-screen dose response; shares compounds with GRK2 inh; Fluorescent RNA aptamer beads, flow cytometry; active compounds read high; fluorescence change (kMESF span), kMESF (test concentration not listed); 110 tested, under 10 active;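 active = compounds whose bead fluorescence drops by more than 37 kMESF across the dose range, marking them as dye quenchers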
Aptamer quench SP – quenches fluorescent RNA aptamer, GRK2 hit artifact. shares compounds with GRK2 inh. Carboxyfluorescein RNA aptamer on beads, flow cytometry quenching; active compounds read low. fluorescence response (% of DMSO), % at 10 µM. 2,000 tested, under 10 active;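 active = compounds that quench the bead-bound fluorescent RNA probe, cutting fluorescence to under half of the solvent control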;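 note: counterscreen run without GRK2 so only probe quenching by compound is measured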
GRK2 confirm 2 – confirmation of human GRK2 inhibitors binding RNA aptamer site | shares compounds with GRK2 inh | bead-bound GRK2, FAM-aptamer displacement, flow cytometry | inhibition of aptamer binding, % at 10 µM | 360 tested, under 10 active;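 active = inhibition of aptamer binding above 40%, about triple the noise seen with nonglowing compounds, on plates passing quality control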;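 note: negative values mostly come from compounds that fluoresce themselves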
FAM quench SP – quenches fluorescent RNA aptamer, GRK2 hit artifact; shares compounds with GRK2 inh; carboxyfluorescein RNA aptamer beads, flow cytometry quenching; active compounds read low; fluorescence response vs DMSO, % at 10 µM; 360 tested, under 10 active;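 active = response vs DMSO under 50%, meaning signal dropped by over half, treated as fluorescence quencher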;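 note: labelled aptamer on streptavidin beads without GRK2 as a quench counter-screen; 100% = bead fluorescence of DMSO wells and lower means quenching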
* = called active by the depositor. The list is not random: actives were taken first. Their share in the collection is about 1.8%.

For CCOC(=O)C1=C[C@@H](c2ccccc2)N(S(=O)(=O)c2ccc(C)cc2)[C@H]1c1ccc(F)cc1 the results were DDE Tn7 FP inh 4 and Tn6 DDE FP 3.
For O=C(O)c1ccccc1-c1ccc(/C=c2\sc3nc4cc(Br)cnc4n3c2=O)o1 the results were ARNT TACC3 PPI 50*, CAL PDZ FP-1 1, CAL PDZ FP-2 -1, GRK2 inh 99*, GRK2 CP1 90*, Aptamer quench 1 16 and Aptamer quench SP 89.
`CC12CCC(c3n[nH]c(=S)nc31)C2(C)C` (stereo not drawn) gave ARNT TACC3 PPI 10, DDE Tn7 FP inh -2, CAL PDZ FP-1 3, Tn6 DDE FP -4, CAL PDZ FP-2 1, GRK2 inh 73*, GRK2 confirm 2 9 and FAM quench SP 98.
Nc1ccc2c(c1)C1(CCC2)NC(=O)NC1=O (stereo not drawn) was read as DDE Tn7 FP inh 6 and Tn6 DDE FP 2.
For Cc1nc(CN2CCOCC2)cc(=O)[nH]1 the results were ARNT TACC3 PPI -3, DDE Tn7 FP inh -6, CAL PDZ FP-1 -1, Tn6 DDE FP 2, CAL PDZ FP-2 -5, GRK2 inh 48*, GRK2 CP1 1 and Aptamer quench SP 101.
`COc1cc(C)c(NC(=O)Cc2ccsc2)cc1OC` gave ARNT TACC3 PPI 10, DDE Tn7 FP inh -1, CAL PDZ FP-1 -1, Tn6 DDE FP 3, CAL PDZ FP-2 -2 and GRK2 inh 11.
S=c1[nH]nc(-c2cc(-c3ccccc3)n[nH]2)n1/N=C/c1c(Cl)cccc1Cl was read as ARNT TACC3 PPI -4, DDE Tn7 FP inh 2, CAL PDZ FP-1 0, Tn6 DDE FP -3, CAL PDZ FP-2 0 and GRK2 inh 0.
COc1ccc(S(=O)(=O)N(C)C[C@H]2Oc3c(NC(=O)c4cnccn4)cccc3C(=O)N([C@@H](C)CO)C[C@H]2C)cc1 was read as ARNT TACC3 PPI 0.
For CN(C)c1cccc(C(=O)OCC(=O)N(Cc2ccccc2)C2CCS(=O)(=O)C2)c1 (stereo not drawn) the results were ARNT TACC3 PPI 1, DDE Tn7 FP inh -3, CAL PDZ FP-1 0, Tn6 DDE FP -1, CAL PDZ FP-2 -1 and GRK2 inh 0.
Screening c1cncc(-c2nnc(-c3cccnc3)nn2)c1 returned ARNT TACC3 PPI 6, DDE Tn7 FP inh -7, CAL PDZ FP-1 -1, Tn6 DDE FP -6, CAL PDZ FP-2 -1 and GRK2 inh 1.
CCOc1ccc(CCNC(=O)Nc2cccc(OC)c2)cc1OCC was read as ARNT TACC3 PPI -5, DDE Tn7 FP inh 1, CAL PDZ FP-1 -1, Tn6 DDE FP 8, CAL PDZ FP-2 0, GRK2 inh 41*, GRK2 confirm 2 -8 and FAM quench SP 98.
Screening O=C(CSc1nnc(-c2ccc(O)cc2)n1-c1ccccc1)CC(=O)Nc1ccccc1 returned ARNT TACC3 PPI -6, DDE Tn7 FP inh -6, Tn6 DDE FP -4, CAL PDZ FP-2 -1, GRK2 inh 92*, GRK2 confirm 2 -19 and FAM quench SP 102.
For OC(CSc1ccccc1)CN1CCN(c2ccc(Cl)cc2)CC1 (stereo not drawn) the results were ARNT TACC3 PPI 14, DDE Tn7 FP inh -2, CAL PDZ FP-1 -2, Tn6 DDE FP 1 and CAL PDZ FP-2 -6.
For CCCNC(=O)C1(C)CCN(C(=O)c2ccc(F)c(Cl)c2)C1 (stereo not drawn) the results were DDE Tn7 FP inh -4 and Tn6 DDE FP 2.
O=C1c2[nH]c3ccccc3c2CC1N1C(=O)c2ccccc2C1=O (stereo not drawn) was read as DDE Tn7 FP inh -9 and Tn6 DDE FP 11.
Screening COc1ccc2c(CC(=O)Nc3ccccc3OC)coc2c1 returned ARNT TACC3 PPI -2, DDE Tn7 FP inh 2, Tn6 DDE FP 1, CAL PDZ FP-2 0 and GRK2 inh 3.
For CN(C(=O)COC(=O)c1ccc([N+](=O)[O-])cc1Cl)C1CCCCC1 the results were ARNT TACC3 PPI 7, DDE Tn7 FP inh -4, CAL PDZ FP-1 -2, Tn6 DDE FP 2, CAL PDZ FP-2 -2 and GRK2 inh 1.
`Cc1noc(C)c1NC(=O)Nc1ccc2c(c1)C(=O)N([C@H](C)CO)C[C@H](C)[C@@H](CN(C)CC1CC1)OCCCC[C@H](C)O2` gave ARNT TACC3 PPI 0.
Screening O=C(O)c1cc(-c2ccc(/C=C3\NC(=O)N(c4ccccc4)C3=O)o2)ccc1Cl returned ARNT TACC3 PPI 13, DDE Tn7 FP inh 4, CAL PDZ FP-1 2, Tn6 DDE FP -7, CAL PDZ FP-2 -4, GRK2 inh 86*, GRK2 CP1 20 and Aptamer quench SP 102.
Screening CCN1/C(=C/C(C)=C/c2sc3ccccc3[n+]2CC)Sc2ccccc21 returned ARNT TACC3 PPI 37, DDE Tn7 FP inh -4, CAL PDZ FP-1 -126, Tn6 DDE FP -17, CAL PDZ FP-2 -14, GRK2 inh 100*, GRK2 CP1 99*, Aptamer quench 1 0.6 and Aptamer quench SP 92.
CC1Sc2ccc(S(=O)(=O)CCC(=O)N3CCc4ccccc43)cc2NC1=O (stereo not drawn) was read as ARNT TACC3 PPI -2, DDE Tn7 FP inh -5, CAL PDZ FP-1 0, Tn6 DDE FP 6, CAL PDZ FP-2 -3, GRK2 inh 0, GRK2 confirm 2 -28 and FAM quench SP 99.
CCC(CC)C(=O)OCC(=O)Nc1ccc(S(=O)(=O)N2CCOCC2)cc1OC was read as ARNT TACC3 PPI -3, DDE Tn7 FP inh 6, CAL PDZ FP-1 -1, Tn6 DDE FP -5, CAL PDZ FP-2 1, GRK2 inh 51*, GRK2 CP1 -1 and Aptamer quench SP 100.
